In general, inhibition refers to the drop in the measured response relative to a control, in per cent.

The values below come from PubChem BioAssay.

Calls of active or inactive are those of the source.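 How the source made its calls, unless noted: active means NADPH fluorescence slope more negative than the mean of all samples by about 3 SD, 99.7% confidence; inactive means the rest.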

The nature of assay [1]: inhibitors of TNFa-induced NFkB p65 translocation, primary screen, imaging, HUVEC, MLSMR starter and 10KST1 sets (AID 438;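 active means inhibition above 20% together with a positive visual image hit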;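 further: compound added about 3h40 before a 20 min TNFalpha stimulation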;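 on inhibition: signal is the nuclear over cytoplasmic p65 intensity ratio per well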). The note with it: HUVEC TNFa-induced p65 nuclear translocation; cell count: measured here: nuclei count (cytotoxicity indicator), at 2.08 µM; inhibition: at 2 µM, stronger effect = higher value, 0% TNFa-plus-vehicle, 100% no-TNFa wells.
Assay [2] in a line: endothelial E-selectin expression blockers – imaging, HUVEC, immunofluorescence, MLSMR starter and 10KST1 sets, primary screen (AID 487;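 active means visually confirmed hit in the image check and inhibition above 20%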;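 on inhibition: signal is fraction of cell area covered by stained E-selectin grains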;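 on nuclei count: 100% = median nuclei count of all wells on the same plate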). The note with it: HUVEC TNFalpha-induced E-selectin immunofluorescence imaging, at 2 µM; inhibition: stronger effect = higher value; nuclei count: measured here: cell number, toxicity.
Assay [3] can be described thus: Primary imaging screen for DUSP6 inhibitors that restore phospho-Erk in transfected HeLa cells, chemical complementation (AID 609;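 active means compounds giving at least 50% inhibition in the cell-based MKP-3 phosphatase rescue imaging test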;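 on inhibition: phospho-Erk level distribution per well compared with pooled transfected vehicle control wells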). The note with it: HeLa MKP-3 transfected, phospho-Erk imaging KS statistic, at 10 µM, cells stimulated with TPA for 15 min.
In assay [4] the target is Dual specificity protein phosphatase 6 (Homo sapiens) (UniProt Q16828). The assay is described as above. Particulars: HeLa MKP-3 transfected, phospho-Erk imaging KS statistic; at 10 µM; stronger effect = higher value; cells stimulated with TPA for 15 min.
Assay [5] concerns the target Voltage-gated potassium channel subunit beta-2 (Rattus norvegicus) (UniProt P62483). Put plainly: inhibitors of rat Kvbeta2 reductase activity – biochemical, NADPH fluorescence, primary screen (AID 622;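 active means fluorescence slope higher than the sample average by over 3 SD, cut at about -0.22 in these data, passing the limit was not always enough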;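 further: slope of raw intensity against log time taken from 70 to 1610 s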). The note with it: recombinant KvBeta, 4-cyanobenzaldehyde reduction, at 10 µM, stronger effect = higher value.
The target is the same in assay [6]. Nature of the assay: enhancers of rat Kvbeta2 NADPH turnover – biochemical, NADPH fluorescence, primary screen (AID 623).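 Further: fluorescence intensity change per second fitted from 20 to 320 s.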 Particulars: Recombinant KvBeta, NADPH fluorescence decrease slope, 10 min; at 10 µM; stronger effect = lower value.
Assay [7] addresses Alpha-2C adrenergic receptor (Homo sapiens) (UniProt P18825). Nature of the assay: compounds altering alpha2C-coupled GIRK flux – cell-based, HEK293 alpha2C/GIRK1/2, thallium flux, primary screen (AID 624;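 active means fluorescence slope after compound addition differing from the mean of all screened samples at 99.7% confidence, in either direction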;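 further: slope of fluorescence ratio to pre-addition baseline per second over 15 to 24 s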). Particulars: thallium flux BTC fluorescence, at 10 µM, actives lie on both sides.
A short description of assay [8]: inhibitors of larval lipid processing in zebrafish, primary screen, whole organism, PED6 fluorescence, gall bladder and intestine (AID 686;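 active means a full or partial loss of lipid-probe fluorescence in the fish gall bladder, intestine or both, judged by eye; inactive means no fluorescence loss, or compound toxic to the fish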;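 further: larvae 5 to 7 days old with five fish per well; signal comes from phospholipase A2 cleavage of quenched PED6 carried via bile; overnight exposure to compound and PED6 before scoring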). Particulars: Zebrafish larvae PED6 lipid processing, fluorescence scoring; screened at 20 µM (by protocol). The gist of the method: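 Test system – live zebrafish larvae aged 5-7 days, whole organism · Buffer or medium – E3 fish medium · Reagent – quenched phospholipase substrate PED6, 100 nM final, ingested by larvae · Doses – 20 µM single dose · Incubation – overnight compound and PED6 incubation · Technique – visual fluorescence microscopy scoring of gall bladder, gut · Read-out basis – visual per-well fluorescence inhibition score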

A short description of assay [9]: loss of swimming-algae plug formation – whole organism, Chlamydomonas reinhardtii, WT vs cilia-less mutant, absorbance, 96-well, primary screen (AID 463189;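 active means inhibition at or above 50% relative to wild type and mutant plate controls; inactive means inhibition below 50%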;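 further: 0% = wild type cc124 cells in DMSO and 100% = ciliumless bld1 mutant cells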). Particulars: Chlamydomonas reinhardtii gravitaxis, OD600 absorbance, 2 days; at 10 µM; stronger effect = higher value.
Where [10] appears, read: measured here: cell density z-score.
[11] abbreviates: measured here: nuclear c-Myc green intensity z-score.
Where [12] appears, read: measured here: nuclear pErk red intensity z-score, stronger effect = higher value.

Sequence of Dual specificity protein phosphatase 6 (Homo sapiens) (Q16828 whole entry, looked up): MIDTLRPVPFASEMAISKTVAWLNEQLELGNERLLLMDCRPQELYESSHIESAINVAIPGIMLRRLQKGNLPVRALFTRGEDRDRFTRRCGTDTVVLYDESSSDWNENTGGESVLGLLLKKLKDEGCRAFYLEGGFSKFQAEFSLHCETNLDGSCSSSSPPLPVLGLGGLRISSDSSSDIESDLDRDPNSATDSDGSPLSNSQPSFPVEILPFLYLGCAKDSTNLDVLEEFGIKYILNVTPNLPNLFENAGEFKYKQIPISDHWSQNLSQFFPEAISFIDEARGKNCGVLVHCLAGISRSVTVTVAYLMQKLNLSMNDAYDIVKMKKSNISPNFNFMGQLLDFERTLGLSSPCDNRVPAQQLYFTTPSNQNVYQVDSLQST
Sequence of Voltage-gated potassium channel subunit beta-2 (Rattus norvegicus) (P62483 whole entry, looked up): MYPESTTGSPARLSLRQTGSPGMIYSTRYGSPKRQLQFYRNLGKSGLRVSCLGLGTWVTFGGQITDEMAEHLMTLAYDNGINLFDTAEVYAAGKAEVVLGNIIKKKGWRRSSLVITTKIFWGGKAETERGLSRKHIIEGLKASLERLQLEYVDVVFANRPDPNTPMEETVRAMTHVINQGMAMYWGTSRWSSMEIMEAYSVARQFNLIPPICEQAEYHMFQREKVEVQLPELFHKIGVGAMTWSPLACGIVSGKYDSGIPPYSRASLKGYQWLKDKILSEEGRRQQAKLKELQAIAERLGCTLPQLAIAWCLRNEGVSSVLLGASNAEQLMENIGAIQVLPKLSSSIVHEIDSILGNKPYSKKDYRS
Sequence of Alpha-2C adrenergic receptor (Homo sapiens) (P18825 whole entry, looked up): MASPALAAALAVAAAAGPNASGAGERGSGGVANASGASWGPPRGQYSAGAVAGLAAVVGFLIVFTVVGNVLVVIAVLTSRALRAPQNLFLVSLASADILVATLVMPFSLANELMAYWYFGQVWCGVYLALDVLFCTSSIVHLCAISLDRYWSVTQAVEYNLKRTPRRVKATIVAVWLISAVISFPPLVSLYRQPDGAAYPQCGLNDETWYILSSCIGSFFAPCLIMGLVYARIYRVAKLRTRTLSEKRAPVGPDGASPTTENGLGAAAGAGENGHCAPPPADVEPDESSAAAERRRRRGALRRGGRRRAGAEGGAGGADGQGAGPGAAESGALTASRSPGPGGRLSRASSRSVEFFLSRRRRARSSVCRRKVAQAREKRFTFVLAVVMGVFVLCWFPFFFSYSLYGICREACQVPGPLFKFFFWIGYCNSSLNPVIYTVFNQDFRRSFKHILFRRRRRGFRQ

Regarding `CCOC(=O)c1c(NC(=O)CCN2CCOCC2)sc2c1CC(C)(C)OC2`, the cell count in assay [1] worked out at 658. In addition, the inhibition is -8.1% (inactive) in [1], -45.3% (inactive) in assay [2], -7.28% (inactive) in assay [4] and -12.8% (inactive) in assay [9]. Further, the nuclei count in assay [2] was determined as 163%. For the same compound, the z-score in assay [3] (setting [10]) stood at 0.476; in assay [3] (setting [11]), 1.14; in assay [3] (setting [12]), 0.27. Besides, in [5], the fluorescence slope was -0.422 (inactive). The NADPH fluorescence slope in [6] is -3e-05 (inactive). Further, the slope in assay [7] was 0.00607 (inactive). Besides, the compound was classed as inactive in [8].
For the compound `Cn1c(=O)oc2cc(C(=O)c3ccccc3)ccc21`, in assay [1], the cell count was 442. Besides, the inhibition in assay [1] was -7.7% (inactive); in assay [2], -42.8% (inactive); in [4], 1.04% (inactive); in assay [9] it was -6.29% (inactive). Besides, in assay [2], the nuclei count amounted to 177%. Also, the z-score in assay [3] (setting [10]) is 0.0253; in assay [3] (setting [11]), -0.374; in assay [3] (setting [12]) it was -0.71. In addition, the fluorescence slope in assay [5] is -0.332 (inactive). Further, in assay [6], the NADPH fluorescence slope was -3.5e-05 (inactive). Also, in [7], the slope is 0.00473 (inactive). Moreover, the result in [8] was inactive.
For `CC(=O)Nn1cnc2c(c1=O)C1(CCCC1)Cc1ccccc1-2`, in [1], the cell count was found to be 520. The inhibition is -1.9% (inactive) in [1], 29.6% (inactive) in assay [2], -2.69% (inactive) in assay [4] and 43% (inactive) in [9]. This compound also had a nuclei count in [2] of 113%. The z-score in [3] (setting [10]) was -0.985; in [3] (setting [11]) it was 1.83; in assay [3] (setting [12]), 1.16. In addition, the fluorescence slope in assay [5] was -0.382 (inactive). The NADPH fluorescence slope in assay [6] is -2e-06 (inactive). Also, in [7], the slope was 0.0042 (inactive). The compound was classed as inactive in [8].
Take `CCCC(=O)Nn1cnc2c(c1=O)C1(CCCC1)Cc1ccccc1-2`: the cell count in [1] amounted to 558. Besides, the inhibition in [1] is -2.6% (inactive); in assay [2] it was -157% (inactive); in assay [4], 11.9% (inactive); in [9] it was -19.9% (inactive). In addition, in assay [2], the nuclei count is 108%. The z-score is -0.794 in [3] (setting [10]), -0.594 in assay [3] (setting [11]) and -0.952 in assay [3] (setting [12]). Besides, the fluorescence slope in assay [5] is -0.327 (inactive). The NADPH fluorescence slope in assay [6] was 2.7e-05 (inactive). Moreover, the slope in assay [7] is 0.00422 (inactive). For the same compound, the call in assay [8] was inactive.
As for `CC(C)(C)n1nnc(CCc2nnn(C(C)(C)C)n2)n1`, the cell count in assay [1] is 276. The inhibition in assay [1] was -17.8% (inactive); in assay [2] it was -32.2% (inactive); in [4], 10.5% (inactive); in assay [9] it was -11.8% (inactive). In assay [2], this compound registered a nuclei count of 104%. The z-score in [3] (setting [10]) was 0.0896; in assay [3] (setting [11]) it was 1.07; in assay [3] (setting [12]), -0.74. For the same compound, the fluorescence slope in assay [5] was -0.44 (inactive). Also, the NADPH fluorescence slope in assay [6] is -0.000126 (inactive). In assay [7], the slope is 0.00595 (inactive). In addition, the call in [8] was inactive.
Regarding `CCOC(=O)CC(=O)CSc1nc2c(cc1C#N)CCCCCC2`, the cell count in assay [1] is 706. Besides, the inhibition in assay [1] was -1.3% (inactive); in assay [2], 25.1% (inactive); in [4], -8.95% (inactive); in assay [9], 0.237% (inactive). In assay [2], this compound came in with a nuclei count of 180%. For the same compound, the results for the z-score in [3] (setting [10]), in [3] (setting [11]) and in assay [3] (setting [12]) were -0.436, -0.188 and -0.491, respectively. In addition, the fluorescence slope in assay [5] is -0.285 (inactive). Further, the NADPH fluorescence slope in assay [6] is -5.2e-06 (inactive). Further, the slope in [7] is 0.00458 (inactive). For the same compound, in [8], the outcome was inactive.
Regarding `Cc1cc(C)nc(CC(N)=O)n1`, in assay [1], the cell count turned out to be 623. The inhibition in [1] is -3.1% (inactive); in assay [2], 3.3% (inactive); in [4], 6.04% (inactive); in assay [9] it was 14.5% (inactive). Also, the nuclei count in assay [2] amounted to 142%. The z-score in assay [3] (setting [10]) was found to be 0.214; in assay [3] (setting [11]) it was 0.0631; in assay [3] (setting [12]), 0.457. Moreover, in assay [5], the fluorescence slope is -0.508 (inactive). Besides, the NADPH fluorescence slope in assay [6] is -4e-05 (inactive). Further, in assay [7], the slope is 0.0046 (inactive). Also, in assay [8], the compound was called inactive.
